Test results published in ChEMBL document CHEMBL4622964, “Designing Dihydrofolate Reductase Inhibitors as X-ray Radiosensitizers to Reverse Radioresistance of Cervical Cancer” (ACS Med Chem Lett, 2020).
Activity calls are given as the source filed them. The rule behind the calls is not given here.

Legend:
[1] = Toxicity in BALB/c mouse xenografted with human HeLa cells assessed as body weight loss at 4 mg/kg, iv administered for every 3 days and measured after 21 days; assay type: organism-based; settings: in vivo, 504 h
In short: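 HeLa-tumor-bearing nude mice given compound at 4 mg/kg by tail-vein injection every 3 days, alone or with X-rays; body weight recorded across 21 days.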

[2] = Ratio of IC50 for cytotoxicity against human Ect1 cells assessed as reduction in cell viability by MTT assay to cytotoxicity against human Ect1 cells assessed as reduction in cell viability in presence of 4 Gy irradiation by MTT assay; assay type: cell-based; settings: read-out: Ratio IC50
In short: (§1)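 MTT viability assay on Ect1/E6E7 normal ectocervical cells and HeLa cells, with 0 or 4 Gy X-rays. SER = IC50(0 Gy)/IC50(4 Gy) in the same line; safe index SI4 = IC50 Ect1/E6E7 + 4 Gy divided by IC50 HeLa + 4 Gy.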

HeLa [3] = experiment: Induction of mitochondrial dysfunction in human HeLa cells assessed as change in mitochondrial membrane potential at 1 uM incubated for 24 hrs in presence of 4 Gy X-ray irradiation by JC1 staining based flow cytometry (reference value: 4.9%); assay type: functional
In short: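 Mitochondrial membrane potential was assessed by JC-1 flow cytometry in HeLa cells treated at 1 μM without or with 4 Gy X-rays. Green fluorescence gives the proportion of cells with lost ΔΨm.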

HeLa [4] = experiment: Antitumor activity against human HeLa cells xenografted in BALB/c mouse at 4 mg/kg, iv administered for every 3 days for 21 days; assay type: functional, organism-based
In short: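 Nude mice bearing HeLa tumors; compound by tail-vein injection every 3 days over 21 days at 4 mg/kg, alone or combined with X-rays.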

[5] = Toxicity in BALB/c mouse xenografted with human HeLa cells assessed as kidney damage by measuring effect on uric acid level at 4 mg/kg, iv administered every 3 days for 21 days; assay type: organism-based; settings: in vivo
In short: (§2)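 HeLa xenograft nude mice dosed at 4 mg/kg iv every 3 days over 21 days, alone or with X-rays; blood collected 24 h after last injection for serum biochemistry: ALT, AST (liver), BUN and uric acid (kidney).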

HeLa [6] = experiment: Induction of cell cycle arrest in human HeLa cells assessed as accumulation at G2/M phase at 1 uM after 48 hrs by propidium iodide staining based flow cytometric analysis (reference value: 17.7%); assay type: functional
HeLa [7] = experiment: Induction of apoptosis in human HeLa cells assessed as caspase-3 activation at 1 uM using Ac-DEVD-AMC as substrate after 12 hrs in presence of 4 Gy X-ray radiation by fluorescence based assay relative to control; assay type: functional
In short: (§3)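 Caspase-3 and caspase-8 activities were measured in HeLa cells after 12 h at 1 μM, without or with 4 Gy X-rays. Mean ± SD of three independent experiments.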

[8] = Toxicity in BALB/c mouse xenografted with human HeLa cells assessed as spleen damage at 4 mg/kg, iv administered for every 3 days for 21 days and measured after 24 hrs post last dose by H and E staining based light microscopic analysis; assay type: organism-based; settings: in vivo
In short: (§4)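 HeLa-tumor-bearing nude mice dosed at 4 mg/kg iv every 3 days for 21 days, alone or with X-rays; euthanized 24 h after last injection; heart, liver, lungs, kidneys and spleen sectioned and stained with H&E.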

HeLa [9] = experiment: Induction of apoptosis in human HeLa cells assessed as caspase-9 activation at 1 uM using Ac-LEHD-AMC as substrate after 12 hrs by fluorescence based assay; assay type: functional, cell-based
In short: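 HeLa cells exposed to 1 μM compound with or without 4 Gy X-rays for 12 h; caspase 8, 9 and 3 activities measured; mean ± SD of three independent experiments.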

HeLa [10] = experiment: Induction of ROS generation in human HeLa cells by DHE fluorescent dye based microplate reader analysis relative to control; assay type: functional
In short: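 Intracellular ROS in HeLa cells were measured with the dihydroethidium probe, whose superoxide-oxidised product fluoresces red. Cells were treated with or without 4 Gy X-rays, then incubated with DHE. Fluorescence was read on a microplate reader and expressed as % of untreated cells.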

[11] = Toxicity in BALB/c mouse xenografted with human HeLa cells assessed as lung damage at 4 mg/kg, iv administered for every 3 days for 21 days and measured after 24 hrs post last dose by H and E staining based light microscopic analysis; assay type: organism-based; settings: in vivo; in short: as §4
[12] = Toxicity in BALB/c mouse xenografted with human HeLa cells assessed as liver damage by measuring effect on AST level at 4 mg/kg, iv administered every 3 days for 21 days in presence of 4 Gy X-ray irradiation; assay type: organism-based; settings: in vivo; in short: as §2
HeLa [13] = experiment: Induction of apoptosis in human HeLa cells assessed as caspase-3 activation at 1 uM using Ac-DEVD-AMC as substrate after 12 hrs by fluorescence based assay relative to control; assay type: functional; in short: as §3
[14] = Drug uptake in human HeLa cells at 4 uM after 4 hrs by fluorescence based assay; assay type: ADME, cell-based
[15] = Cytotoxicity against human Ect1 cells assessed as reduction in cell viability by MTT assay; assay type: cell-based
In short: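 MTT viability assay in Ect1/E6E7 normal ectocervical epithelial cells, with the test agent alone (0 Gy) or combined with 4 Gy X-rays. IC50 values are in μM.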

HeLa [16] = experiment: Induction of mitochondrial dysfunction in human HeLa cells assessed as increase in mitochondrial fission at 1 uM after 24 hrs in presence of 4 Gy X-ray irradiation by DAPI staining based fluorescence microscopic analysis; assay type: functional, cell-based
In short: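 HeLa cells treated with 1 μM compound, without or with 4 Gy X-rays; mitochondrial morphology imaged by fluorescence microscopy after MitoTracker and DAPI co-staining.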

HeLa [17] = experiment: Induction of apoptosis in human HeLa cells assessed as caspase-8 activation at 1 uM using […] as substrate after 12 hrs in presence of 4 Gy X-ray radiation by fluorescence based assay relative to control; assay type: functional; in short: as §3
[18] = Safety index, ratio of IC50 for cytotoxicity against human Ect1/E6E7 cells assessed as reduction in cell viability in presence of 4 Gy irradiation by MTT assay to antiproliferative activity against human HeLa cells assessed as reduction in cell viability preincubated for 12 hrs followed by 4 Gy irradiation and measured after 60 hrs by MTT assay; assay type: toxicity, cell-based; settings: Ect1/E6E7 cells versus HeLa cells, read-out: Ratio IC50; in short: as §1
HeLa [19] = experiment: Induction of cell cycle arrest in human HeLa cells assessed as accumulation at SubG1 phase at 1 uM after 48 hrs in presence of 4 Gy X-ray radiation by propidium iodide staining based flow cytometric analysis (reference value: […]); assay type: functional
[20] = Toxicity in BALB/c mouse xenografted with human HeLa cells assessed as kidney damage by measuring effect on uric acid level at 4 mg/kg, iv administered every 3 days for 21 days in presence of 4 Gy X-ray irradiation; assay type: organism-based; settings: in vivo; in short: as §2
HeLa [21] = experiment: Induction of cell cycle arrest in human HeLa cells assessed as accumulation at SubG1 phase at 1 uM after 48 hrs by propidium iodide staining based flow cytometric analysis (reference value: 0.8%); assay type: functional
[22] = Toxicity in BALB/c mouse xenografted with human HeLa cells assessed as lung damage at 4 mg/kg, iv administered for every 3 days for 21 days and measured after 24 hrs post last dose in presence of 4 Gy X-ray irradiation by H and E staining based light microscopic analysis; assay type: organism-based; settings: in vivo; in short: as §4
[23] = Toxicity in BALB/c mouse xenografted with human HeLa cells assessed as kidney damage at 4 mg/kg, iv administered for every 3 days for 21 days and measured after 24 hrs post last dose by H and E staining based light microscopic analysis; assay type: organism-based; settings: in vivo; in short: as §4

With `Nc1nc(N)c2nc3c(nc2n1)-c1cccc2cccc-3c12` the Activity [1] was “Non-Toxic”, the selectivity ratio [2] was 2.2 and the Activity (HeLa [3]) was 32.3%. For the same compound, the Activity (HeLa [4]) was “Active”, the Activity [5] was “Non-Toxic” and the Activity (HeLa [6]) was 32.1%. For the same compound, the Activity (HeLa [7]) was 150%, the Activity [8] was “Non-Toxic” and the Activity (HeLa [9]) was “Active”. For the same compound, the Activity (HeLa [10]) was 132%, the Activity [11] was “Non-Toxic” and the Activity [12] was “Non-Toxic”. The Activity (HeLa [13]) was 121%, the Drug uptake [14] was “Active” and the IC50 [15] was 6.9 µM. For the same compound, the Activity (HeLa [16]) was “Active”, the Activity (HeLa [17]) was 129% and the selectivity ratio at 60 h [18] was 4.8. The Activity (HeLa [19]) was 30.2%, the Activity [20] was “Non-Toxic” and the Activity (HeLa [21]) was 6.9%. The Activity [22] was “Non-Toxic” and the Activity [23] was “Non-Toxic”.
